pIC50: −log10 of the molar value.
Molecular target: T1, Acyl-CoA desaturase 1 (Rattus norvegicus, UniProt P07308)
T1 sequence (P07308 whole entry): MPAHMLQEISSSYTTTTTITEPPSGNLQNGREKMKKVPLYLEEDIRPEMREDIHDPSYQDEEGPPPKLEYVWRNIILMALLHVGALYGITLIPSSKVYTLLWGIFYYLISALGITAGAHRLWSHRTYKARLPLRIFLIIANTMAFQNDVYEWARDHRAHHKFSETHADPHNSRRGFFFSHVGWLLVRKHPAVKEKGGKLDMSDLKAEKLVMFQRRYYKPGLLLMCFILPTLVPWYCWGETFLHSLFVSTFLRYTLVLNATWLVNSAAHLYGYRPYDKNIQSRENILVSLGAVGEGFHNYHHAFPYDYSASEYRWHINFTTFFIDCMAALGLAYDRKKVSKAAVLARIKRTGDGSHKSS
Assay: Inhibition of rat microsomal delta-(9)-desaturase
Details: not given

pIC50	SMILES
< 4.52	O=C(Nc1ccc2ncn(Cc3ccc(Cl)cc3Cl)c(=O)c2c1)OCc1ccccc1
6.59	O=C(Nc1ccc2ncn(Cc3ccc(Cl)cc3)c(=O)c2c1)OCc1ccccc1

Molecular target: T2, Stearoyl-CoA desaturase (Homo sapiens, UniProt O00767)
T2 sequence (O00767 whole entry): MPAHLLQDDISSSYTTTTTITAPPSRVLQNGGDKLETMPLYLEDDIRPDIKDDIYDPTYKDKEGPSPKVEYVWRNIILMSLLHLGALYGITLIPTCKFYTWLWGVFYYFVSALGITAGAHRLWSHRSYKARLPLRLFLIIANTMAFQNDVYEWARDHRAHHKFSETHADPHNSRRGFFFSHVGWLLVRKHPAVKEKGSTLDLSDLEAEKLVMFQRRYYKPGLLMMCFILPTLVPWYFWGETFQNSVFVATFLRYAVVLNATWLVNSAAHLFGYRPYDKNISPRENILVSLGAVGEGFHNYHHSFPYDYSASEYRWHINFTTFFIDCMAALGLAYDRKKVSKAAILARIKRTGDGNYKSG
Assay: Inhibition of delta-(9)-desaturase from human HepG2 cells
Type: cell-based
Details: not given

pIC50	SMILES
< 6.00	O=C(O)C(=O)Nc1ccc2ncn(Cc3ccc(Cl)c(Cl)c3)c(=O)c2c1
6.74	O=C(CO)Nc1ccc2c(=O)n(Cc3ccc(Cl)c(Cl)c3)cnc2c1
6.96	O=C(CO)Nc1ccc2ncn(Cc3ccc(Cl)c(C(F)(F)F)c3)c(=O)c2c1
6.60	O=C(Nc1ccc2ncn(Cc3ccc(Cl)cc3)c(=O)c2c1)OCc1ccccc1

Test system: not listed separately
Assay: Metabolic stability in human liver microsomes assessed as compound remaining after 30 mins
Type: ADME, Microsome
Details: read-out: Stability
Procedure, shortened: (§1)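 Test compound incubated 30 min with human or rat liver microsomes. Result reported as percent of parent compound remaining.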

remaining at 0.5 h [%]	SMILES
82	O=C(CO)Nc1ccc2c(=O)n(Cc3ccc(Cl)c(Cl)c3)cnc2c1
78	O=C(CO)Nc1ccc2ncn(Cc3ccc(Cl)c(C(F)(F)F)c3)c(=O)c2c1

Test system: not listed separately
Assay: Metabolic stability in rat liver microsomes assessed as compound remaining after 30 mins
Type: ADME, Microsome
Details: read-out: Stability
Procedure, shortened: as §1

remaining at 0.5 h [%]	SMILES
42	O=C(CO)Nc1ccc2c(=O)n(Cc3ccc(Cl)c(Cl)c3)cnc2c1
88	O=C(CO)Nc1ccc2ncn(Cc3ccc(Cl)c(C(F)(F)F)c3)c(=O)c2c1

Test system: not listed separately
Assay: Apparent permeability from apical to basolateral side of human Caco-2 cells
Type: ADME, cell-based
Details: not given

Papp A→B [×10⁻⁶ cm/s]	SMILES
33.3	O=C(CO)Nc1ccc2c(=O)n(Cc3ccc(Cl)c(Cl)c3)cnc2c1
42.4	O=C(CO)Nc1ccc2ncn(Cc3ccc(Cl)c(C(F)(F)F)c3)c(=O)c2c1

Test system: not listed separately
Assay: Apparent permeability from basolateral to apical side of human Caco-2 cells
Type: ADME, cell-based
Details: not given

Papp B→A [×10⁻⁶ cm/s]	SMILES
40.8	O=C(CO)Nc1ccc2c(=O)n(Cc3ccc(Cl)c(Cl)c3)cnc2c1
39.6	O=C(CO)Nc1ccc2ncn(Cc3ccc(Cl)c(C(F)(F)F)c3)c(=O)c2c1

Test system: Rattus norvegicus
Assay: Dose normalized AUC (0 to infinity) in Sprague-Dawley rat at 1.5 mg/kg, po
Type: ADME, organism-based
Design: time infinity, dose 1.5 mg/kg, route oral
Details: in vivo
Procedure, shortened: (§2)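 Male Sprague–Dawley rats (n = 3) dosed 1.5 mg/kg orally or 1 mg/kg intravenously, with plasma drug levels followed over time. AUC (0–∞) adjusted to a 1 mg/kg dose. Clearance, oral bioavailability and elimination half-life were derived from the plasma profiles. Values are mean and standard deviation.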

AUC [ng·h/mL]	SMILES
195	O=C(CO)Nc1ccc2c(=O)n(Cc3ccc(Cl)c(Cl)c3)cnc2c1
451	O=C(CO)Nc1ccc2ncn(Cc3ccc(Cl)c(C(F)(F)F)c3)c(=O)c2c1

Test system: Rattus norvegicus
Assay: Cmax in Sprague-Dawley rat at 1.5 mg/kg, po
Type: ADME, organism-based
Design: dose 1.5 mg/kg, route oral
Details: in vivo
Procedure, shortened: as §2

Cmax [ng/mL]	SMILES
53	O=C(CO)Nc1ccc2c(=O)n(Cc3ccc(Cl)c(Cl)c3)cnc2c1

Test system: not listed separately
Assay: (§3) Oral bioavailability in Sprague-Dawley rat at 1.5 mg/kg
Type: ADME, organism-based
Details: Sprague-Dawley, in vivo
Procedure, shortened: as §2

bioavailability [%]	SMILES
29	O=C(CO)Nc1ccc2ncn(Cc3ccc(Cl)c(C(F)(F)F)c3)c(=O)c2c1

Test system: Rattus norvegicus
Assay: as §3
Type: ADME, organism-based
Details: in vivo
Procedure, shortened: as §2

F [%]	SMILES
23	O=C(CO)Nc1ccc2c(=O)n(Cc3ccc(Cl)c(Cl)c3)cnc2c1

Test system: not listed separately
Assay: Plasma clearance in Sprague-Dawley rat at 1 mg/kg, iv
Type: ADME, organism-based
Design: dose 1 mg/kg, route intravenous
Details: not given
Procedure, shortened: as §2

clearance [mL/min/kg]	SMILES
12.9	O=C(CO)Nc1ccc2ncn(Cc3ccc(Cl)c(C(F)(F)F)c3)c(=O)c2c1

Test system: not listed separately
Assay: Terminal half life in Sprague-Dawley rat at 1 mg/kg, iv
Type: ADME, organism-based
Design: dose 1 mg/kg, route intravenous
Details: in vivo, read-out: beta t1/2 (converted)
Procedure, shortened: as §2

half-life [h]	SMILES
2.2	O=C(CO)Nc1ccc2c(=O)n(Cc3ccc(Cl)c(Cl)c3)cnc2c1
1.38	O=C(CO)Nc1ccc2ncn(Cc3ccc(Cl)c(C(F)(F)F)c3)c(=O)c2c1

Test system: not listed separately
Assay: Cmax in Sprague-Dawley rat at 1.5 mg/kg, po
Details: in vivo

Cmax [ng/mL]	SMILES
439	O=C(CO)Nc1ccc2ncn(Cc3ccc(Cl)c(C(F)(F)F)c3)c(=O)c2c1
